The values below come from PubChem BioAssay AID493081 (Broad Institute, 2011).

Activity calls are given as the source filed them.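 How the source made its calls: active means fitted half-maximal dose of growth inhibition at or below ten times the top valid tested dose; inconclusive means flat fit with moderate inhibition, or poor fit quality; inactive means the rest.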

System in the first experiment: not listed separately
As to the kind of experiment: Candida CaCi-2 inhibitors alongside fluconazole – CaCi-2 isolate, dry powder retest, no file, confirmation (AID 493081). The settings on record: C. albicans CaCi-2 + fluconazole, Alamar Blue, 48 h; at 12 µM (top of the series). A digest of the protocol:
(§1)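 Schedule – 48 h at 37 °C, then 2 h dye step · Assay system – Candida albicans clinical isolate CaCi-2, fluconazole-resistant strain · Detection – Alamar Blue fluorescence, excitation 544 nm, emission 590 nm · Reagent – fluconazole at 8 µg/mL throughout the growth period · Read-out – fungal growth from fluorescence, lower signal meaning growth inhibition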
As for `CCCCn1nc(-c2ccccc2)c2ccccc21`, the activity change, negative = growth inhibition is 19.1% (inactive). Turning to `COC(=O)Cn1nc(-c2ccccc2)c2ccc(C(F)(F)F)cc21`, the activity change, negative = growth inhibition was -26.8% (inactive).

Take `CCC(=O)Cn1nc(-c2ccccc2)c2ccccc21`: the activity change, negative = growth inhibition is -16.1% (inactive). For the molecule `O=C(Cn1nc(-c2ccccc2)c2ccccc21)OC1CCC1`, the activity change, negative = growth inhibition was -23.5% (inactive).

With `O=C(O)Cn1nc(-c2ccccc2)c2ccccc21`, the activity change, negative = growth inhibition was -9.2% (inactive). As to `O=C(Cn1c2ccccc2c2ccncc21)N1CCCCC1`, the activity change, negative = growth inhibition is -31.9% (inactive).

With `O=C1OCCC1n1nc(-c2ccccc2)c2ccccc21` (stereo not given), the activity change, negative = growth inhibition was -11.6% (inactive).

With `COc1ccc(-c2n[nH]c3ccccc23)cc1`, the activity change, negative = growth inhibition is -24.1% (inactive). On to `COC(=O)C(C)(C)n1nc(-c2ccccc2)c2ccccc21`, for which the activity change, negative = growth inhibition was -6.64% (inactive). Same read-out and setting: to `COC(=O)CCCn1nc(-c2ccccc2)c2ccccc21` belongs -23.8% (inactive); to `FC(F)(F)c1ccc(-c2n[nH]c3ccccc23)cc1`, -27.3% (inactive); to `COC(=O)Cn1nc(-c2ccccc2)c2cccc(C(F)(F)F)c21`, 1.65% (inactive).

The next experiment has as its system C. albicans CaCi-2 (fluconazole-resistant clinical isolate) + fluconazole, Alamar Blue, 48 h. Described as above.
Conditions: not given
The procedure, abridged: as §1
What is called AC50 is the concentration giving half of the maximal activity seen. Turning to `O=C(Cn1c2ccc(F)cc2c2nc3n(c(=O)c21)CCS3)N1CCCC1`, the AC50 was 0.608 µM.

For the molecule `O=C(Cn1c2ccccc2c2nc3n(c(=O)c21)CCS3)N1CCCCC1`, the AC50 was 0.606 µM.

Consider `COC(=O)Cn1nc(-c2cccc(F)c2)c2ccccc21`, for which the AC50 was 8.12 µM. `O=C(Cn1c2ccccc2c2nc3n(c(=O)c21)CCS3)N1CCCC1`: the AC50 was 0.835 µM. Take `O=C(Cn1c2ccc(F)cc2c2nc3n(c(=O)c21)CCS3)N1CCCCCC1`: the AC50 is 0.629 µM. As for `CC1CCN(C(=O)Cn2c3ccccc3c3nc4n(c(=O)c32)CCS4)CC1`, the AC50 is 1.79 µM.

`CCN(CC)C(=O)Cn1c2ccc(F)cc2c2nc3n(c(=O)c21)CCS3`: the AC50 was 0.069 µM. As to `O=C(Cn1c2ccc(F)cc2c2nc3n(c(=O)c21)CCS3)N1CCCCC1`, the AC50 is 0.413 µM. The same measure, in the same setting: the value for `COC(=O)Cn1nc(-c2ccccc2C)c2ccccc21` was 6.14 µM; that for `CCN(CC)C(=O)Cn1c2ccccc2c2nc3n(c(=O)c21)CCS3` was 7.43 µM. `COC(=O)Cn1nc(-c2ccc(F)cc2)c2ccccc21`: the AC50 is 8.18 µM.

Consider `O=C(Cn1c2ccccc2c2nc3n(c(=O)c21)CCS3)N1CCOCC1`, for which the AC50 was 1.61 µM.

In the case of `COC(=O)Cn1nc(-c2ccccc2)c2ccccc21`, the AC50 was 1.27 µM.
